Results on one molecule are retold here after ChEMBL document CHEMBL5036324 (J Med Chem, 2021).

SMILES strings stand for the structures. Active and inactive are the calls of the source. The calls are words filed in the database; no cut-off is given here.

Assay [1] deals with TLR7 and TLR8 (Homo sapiens) (UniProt Q9NYK1+Q9NR97). Kind of assay: Agonist activity at human TLR7/8 expressed in human PBMC cells assessed as induction of MIP-1alpha production by measuring concentration required to induce maximal response incubated for 12 hrs by multiplexed immunoassay. To be noted: filed as agonist. It counts as cell-based. The method in brief:
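Healthy-volunteer PBMCs from a single donor were isolated by Ficoll−Hypaque gradient and plated at 2.0 × 10⁶ cells/mL. They were stimulated for 12 h with escalating compound concentrations. Supernatants were assayed in duplicate on a 41-analyte magnetic bead cytokine/chemokine panel read by Luminex. EC_max is the concentration giving maximal cytokine induction.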

The test system of assay [2] is CT26. As to the kind of experiment: Antitumor immunity against mouse CT26 cells implanted in BALB/c mouse assessed as increase in infiltration of CD4+ TH1 cells at 25 ug, ip administered once a week for 23 days by flow cytometry analysis. Particulars: dose 25.0 µg, time 23.0 day. It counts as functional, organism-based. The method in brief: (§1)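 CT26-bearing BALB/c mice (n = 5) were treated ip once weekly with agonist, alone or with anti-PD-1 (200 μg, twice weekly). Tumours were harvested 23 days after implantation, enzymatically and mechanically dissociated into single cells, and stained for surface markers plus intracellular FoxP3 after fixation/permeabilisation. Cells were gated within CD45⁺ for CD11c⁺ DCs, CD11b⁺F4/80⁺MHCII⁺ (M1), CD206⁺ (M2), CD3/CD4/CD8, and CD4⁺CD25⁺FoxP3⁺ Treg, then analysed by flow cytometry.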

For assay [3], the system named is CT26. Kind of assay: Antitumor immunity against mouse CT26 cells implanted in BALB/c mouse assessed as increase in Teff/Treg ratio at 25 ug, ip administered once a week for 23 days by flow cytometry analysis. It is filed as functional, organism-based. To be noted: dose 25.0 µg, time 23.0 day. The procedure, abridged: as §1
(Flow cytometry measures light scatter and fluorescence of single cells or particles in a stream.)

In the case of `CCCCNc1nc(N)nc2ccc(Cc3ccc(CN(C)C)cc3)nc12`, the ECmax in assay [1] was 0.1 µg/mL. In addition, the result in assay [2] and in assay [3] was Active.
